The results in this text go back to ChEMBL document CHEMBL5661979, “Pharmacological inhibition of BMK1 suppresses tumor growth through promyelocytic leukemia protein” (Cancer Cell, 2010).

Where only a bound is given, the exact number is not on record here.

What is called IC50 is the concentration at which inhibition is half-maximal. The low end stands for inhibition by little substance, the high end for a need for much substance. A word on the inhibition: it is the share of the control response that was lost under treatment. As a reminder, the half-life is the time needed for the level to fall by half in the phase considered. A higher half-life goes with slow decline.

Series [1] concerns the target Interferon-induced, double-stranded RNA-activated protein kinase (Homo sapiens, UniProt P19525). In words: Inhibition of PKR in human HeLa cells lysate pre incubated for 15 mins followed by ADP acyl phosphate probe addition and measured after 10 mins by LC-MS/MS analysis. The class given is subcellular.
Series [2] addresses T1, Phosphorylase b kinase gamma catalytic chain, liver/testis isoform (Homo sapiens) (UniProt P15735).
T1 sequence (whole entry): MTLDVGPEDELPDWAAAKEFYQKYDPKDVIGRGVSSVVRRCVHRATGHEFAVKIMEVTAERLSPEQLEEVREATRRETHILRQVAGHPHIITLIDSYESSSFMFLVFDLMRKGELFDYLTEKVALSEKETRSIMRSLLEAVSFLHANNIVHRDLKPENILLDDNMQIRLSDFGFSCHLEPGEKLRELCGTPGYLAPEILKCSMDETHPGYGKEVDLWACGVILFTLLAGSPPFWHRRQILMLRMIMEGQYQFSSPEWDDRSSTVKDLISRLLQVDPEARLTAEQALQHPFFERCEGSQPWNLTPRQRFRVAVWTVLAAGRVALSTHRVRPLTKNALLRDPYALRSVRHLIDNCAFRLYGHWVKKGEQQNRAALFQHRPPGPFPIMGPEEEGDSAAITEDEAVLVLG
The series can be described thus: Inhibition of PHKG2 in human HeLa cells lysate at 2 uM pre incubated for 15 mins followed by ADP acyl phosphate probe addition and measured after 10 mins by LC-MS/MS analysis relative to control. Particulars: time 25.0 min. The class given is subcellular.

The target in series [3] is RAC-alpha serine/threonine-protein kinase (Homo sapiens, UniProt P31749). The series can be described thus: Inhibition of AKT1 in human HeLa cells lysate pre incubated for 15 mins followed by ATP acyl phosphate probe addition and measured after 10 mins by LC-MS/MS analysis. The class given is subcellular. The essentials:
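HeLa cell lysates (5 mg/mL total protein) were preincubated with inhibitor at 0, 0.8, 2, 10 or 50 μM for 15 min. ATP or ADP acylphosphate probe was then added (5 μM final) for 10 min, and reactions were stopped with urea. Up to four fragment ions per kinase probe-peptide were quantified by targeted MS. % inhibition was taken relative to untreated lysate. Run in duplicate.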

A short description of series [4]: Half life in Sprague-Dawley rat at 2 mg/kg, po measured up to 8 hrs by LC-MS/MS analysis. The series is classed as ADME, organism-based. Particulars: in vivo. The essentials:
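Sprague-Dawley rats given one intravenous dose or one oral dose of 2 mg/kg. Plasma drug concentrations were followed over time, with samples taken out to 8 hr after dosing. PK parameters (clearance, volume of distribution, half-life, oral bioavailability, Cmax) were calculated from these concentration–time data.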

Series [5] deals with T2, Serine/threonine-protein kinase A-Raf (Homo sapiens) (UniProt P10398).
T2 sequence (whole entry): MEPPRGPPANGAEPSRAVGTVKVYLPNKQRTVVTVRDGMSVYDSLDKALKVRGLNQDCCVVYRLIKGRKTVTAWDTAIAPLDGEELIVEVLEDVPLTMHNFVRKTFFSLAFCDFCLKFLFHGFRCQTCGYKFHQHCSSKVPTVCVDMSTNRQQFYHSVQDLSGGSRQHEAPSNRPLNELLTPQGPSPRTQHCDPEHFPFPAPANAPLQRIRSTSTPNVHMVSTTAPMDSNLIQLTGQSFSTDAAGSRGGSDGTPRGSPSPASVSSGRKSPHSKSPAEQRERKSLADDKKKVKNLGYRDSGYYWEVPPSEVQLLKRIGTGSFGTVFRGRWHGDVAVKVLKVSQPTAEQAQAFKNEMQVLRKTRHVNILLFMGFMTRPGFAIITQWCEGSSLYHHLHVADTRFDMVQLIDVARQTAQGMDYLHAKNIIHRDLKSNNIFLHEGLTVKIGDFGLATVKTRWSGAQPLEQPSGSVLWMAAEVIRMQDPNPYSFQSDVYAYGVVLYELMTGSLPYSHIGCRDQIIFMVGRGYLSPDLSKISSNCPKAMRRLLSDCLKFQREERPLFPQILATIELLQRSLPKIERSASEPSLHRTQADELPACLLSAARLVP
In words: Inhibition of ARAF in human HeLa cells lysate at 2 uM pre incubated for 15 mins followed by ATP acyl phosphate probe addition and measured after 10 mins by LC-MS/MS analysis relative to control. The series is classed as subcellular. Particulars: time 25.0 min. The essentials:
(§1)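 KiNativ-type profiling in HeLa lysate (5 mg/mL total protein). Lysate preincubated 15 min with inhibitor at 50, 10, 2, 0.8 or 0 μM, then ATP or ADP acylphosphate probe added (5 μM final) for 10 min. Reaction stopped with urea and analysed by targeted MS, using up to four fragment ions per kinase peptide-probe conjugate. % inhibition calculated against untreated lysate. Duplicate reactions.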

Series [6] has as its target Serine/threonine-protein kinase DCLK1 (Homo sapiens) (UniProt O15075). The series can be described thus: Inhibition of DCAMKL1 (unknown origin) assessed as remaining activity at 10 uM by ATP-competition binding assay relative to control.
Series [7] addresses T3, Serine/threonine-protein kinase B-raf (Homo sapiens, UniProt P15056). The series can be described thus: Inhibition of BRAF in human HeLa cells lysate at 10 uM pre incubated for 15 mins followed by ADP acyl phosphate probe addition and measured after 10 mins by LC-MS/MS analysis relative to control. The series is classed as subcellular. As to conditions: time 25.0 min. The essentials: as §1

Series [8] addresses MAP/microtubule affinity-regulating kinase 3 (Homo sapiens, UniProt P27448). In words: Inhibition of MARK3 in human HeLa cells lysate pre incubated for 15 mins followed by ADP acyl phosphate probe addition and measured after 10 mins by LC-MS/MS analysis. The series is classed as subcellular.
The target of series [9] is T4, Mixed lineage kinase domain-like protein (Homo sapiens) (UniProt Q8NB16).
T4 sequence (whole entry): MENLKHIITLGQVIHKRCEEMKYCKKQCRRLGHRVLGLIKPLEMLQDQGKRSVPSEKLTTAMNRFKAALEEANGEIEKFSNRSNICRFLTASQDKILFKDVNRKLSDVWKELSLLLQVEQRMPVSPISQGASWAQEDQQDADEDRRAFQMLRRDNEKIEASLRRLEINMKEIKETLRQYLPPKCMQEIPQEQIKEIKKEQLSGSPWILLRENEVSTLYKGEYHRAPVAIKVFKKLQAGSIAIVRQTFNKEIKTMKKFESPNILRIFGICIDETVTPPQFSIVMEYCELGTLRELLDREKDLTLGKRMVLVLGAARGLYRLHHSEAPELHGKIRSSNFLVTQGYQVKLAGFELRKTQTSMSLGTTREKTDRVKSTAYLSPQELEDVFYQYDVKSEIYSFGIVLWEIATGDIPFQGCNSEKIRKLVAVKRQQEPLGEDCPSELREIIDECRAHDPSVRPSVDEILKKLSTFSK
In words: Inhibition of MLKL in human HeLa cells lysate at 10 uM pre incubated for 15 mins followed by ADP acyl phosphate probe addition and measured after 10 mins by LC-MS/MS analysis relative to control. The class given is subcellular. As to conditions: time 25.0 min.

The target in series [10] is Ribosomal protein S6 kinase alpha-1 (Homo sapiens, UniProt Q15418). The series can be described thus: Inhibition of RSK1 domain 2 K1 site in human HeLa cells lysate pre incubated for 15 mins followed by ADP acyl phosphate probe addition and measured after 10 mins by LC-MS/MS analysis. The series is classed as subcellular.
Series [11] concerns the target T3, Serine/threonine-protein kinase B-raf. The series can be described thus: Inhibition of BRAF in human HeLa cells lysate at 50 uM pre incubated for 15 mins followed by ATP acyl phosphate probe addition and measured after 10 mins by LC-MS/MS analysis relative to control. The class given is subcellular. As to conditions: time 25.0 min. The essentials: as §1

T3 sequence (P15056 whole entry): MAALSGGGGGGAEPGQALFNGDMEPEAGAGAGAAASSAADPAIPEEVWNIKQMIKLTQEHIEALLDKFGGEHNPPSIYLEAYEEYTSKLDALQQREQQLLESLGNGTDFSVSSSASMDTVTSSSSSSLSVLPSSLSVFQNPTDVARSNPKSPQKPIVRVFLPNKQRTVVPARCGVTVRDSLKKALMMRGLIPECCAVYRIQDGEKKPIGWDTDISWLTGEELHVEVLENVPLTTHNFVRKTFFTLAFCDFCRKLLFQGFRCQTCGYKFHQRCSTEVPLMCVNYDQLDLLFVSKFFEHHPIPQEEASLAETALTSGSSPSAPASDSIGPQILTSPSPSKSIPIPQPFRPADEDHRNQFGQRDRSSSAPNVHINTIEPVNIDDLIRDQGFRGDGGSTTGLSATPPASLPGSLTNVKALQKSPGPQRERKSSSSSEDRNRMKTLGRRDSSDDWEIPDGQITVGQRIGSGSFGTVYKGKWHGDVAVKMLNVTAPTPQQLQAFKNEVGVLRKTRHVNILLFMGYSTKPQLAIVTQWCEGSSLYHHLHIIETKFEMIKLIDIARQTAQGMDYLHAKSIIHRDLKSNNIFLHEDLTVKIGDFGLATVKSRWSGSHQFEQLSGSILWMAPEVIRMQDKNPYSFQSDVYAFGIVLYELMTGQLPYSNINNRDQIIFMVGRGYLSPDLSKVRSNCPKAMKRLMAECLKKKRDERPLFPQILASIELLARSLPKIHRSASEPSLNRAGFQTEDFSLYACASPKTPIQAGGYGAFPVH
Sequence of RAC-alpha serine/threonine-protein kinase (P31749 whole entry, the tested form may be a part): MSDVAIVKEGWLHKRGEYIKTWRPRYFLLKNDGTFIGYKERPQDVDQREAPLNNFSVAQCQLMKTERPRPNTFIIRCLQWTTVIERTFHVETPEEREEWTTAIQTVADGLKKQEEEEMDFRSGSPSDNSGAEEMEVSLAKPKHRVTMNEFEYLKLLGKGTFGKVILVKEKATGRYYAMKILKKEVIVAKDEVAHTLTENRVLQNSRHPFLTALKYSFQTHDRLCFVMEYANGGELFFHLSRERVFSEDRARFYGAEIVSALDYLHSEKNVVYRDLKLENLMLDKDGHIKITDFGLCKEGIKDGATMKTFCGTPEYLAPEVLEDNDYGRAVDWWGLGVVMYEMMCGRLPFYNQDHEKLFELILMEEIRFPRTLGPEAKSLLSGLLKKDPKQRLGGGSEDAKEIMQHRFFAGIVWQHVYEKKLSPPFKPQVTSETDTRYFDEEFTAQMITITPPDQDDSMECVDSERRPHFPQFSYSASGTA
Sequence of Serine/threonine-protein kinase DCLK1 (Homo sapiens) (O15075 whole entry): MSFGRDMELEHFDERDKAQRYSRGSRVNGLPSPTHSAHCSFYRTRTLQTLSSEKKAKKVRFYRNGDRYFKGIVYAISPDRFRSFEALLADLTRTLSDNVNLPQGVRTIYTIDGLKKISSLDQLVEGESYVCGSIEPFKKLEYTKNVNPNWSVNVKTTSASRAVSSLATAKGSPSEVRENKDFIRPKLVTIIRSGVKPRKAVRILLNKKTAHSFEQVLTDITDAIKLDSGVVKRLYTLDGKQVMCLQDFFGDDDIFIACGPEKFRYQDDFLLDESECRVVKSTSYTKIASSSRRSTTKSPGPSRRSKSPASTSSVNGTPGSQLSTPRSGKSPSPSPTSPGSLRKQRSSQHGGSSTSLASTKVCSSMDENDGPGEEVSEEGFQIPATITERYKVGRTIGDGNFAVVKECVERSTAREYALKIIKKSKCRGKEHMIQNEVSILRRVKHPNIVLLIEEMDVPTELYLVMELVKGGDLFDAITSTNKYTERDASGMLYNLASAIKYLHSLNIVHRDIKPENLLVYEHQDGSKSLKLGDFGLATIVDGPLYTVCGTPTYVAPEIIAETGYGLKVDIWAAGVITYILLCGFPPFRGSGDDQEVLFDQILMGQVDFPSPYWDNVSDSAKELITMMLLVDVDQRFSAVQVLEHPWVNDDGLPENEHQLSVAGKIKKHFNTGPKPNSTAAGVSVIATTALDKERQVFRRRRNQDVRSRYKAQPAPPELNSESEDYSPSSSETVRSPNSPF
Sequence of MAP/microtubule affinity-regulating kinase 3 (P27448 whole entry, the tested form may be a part): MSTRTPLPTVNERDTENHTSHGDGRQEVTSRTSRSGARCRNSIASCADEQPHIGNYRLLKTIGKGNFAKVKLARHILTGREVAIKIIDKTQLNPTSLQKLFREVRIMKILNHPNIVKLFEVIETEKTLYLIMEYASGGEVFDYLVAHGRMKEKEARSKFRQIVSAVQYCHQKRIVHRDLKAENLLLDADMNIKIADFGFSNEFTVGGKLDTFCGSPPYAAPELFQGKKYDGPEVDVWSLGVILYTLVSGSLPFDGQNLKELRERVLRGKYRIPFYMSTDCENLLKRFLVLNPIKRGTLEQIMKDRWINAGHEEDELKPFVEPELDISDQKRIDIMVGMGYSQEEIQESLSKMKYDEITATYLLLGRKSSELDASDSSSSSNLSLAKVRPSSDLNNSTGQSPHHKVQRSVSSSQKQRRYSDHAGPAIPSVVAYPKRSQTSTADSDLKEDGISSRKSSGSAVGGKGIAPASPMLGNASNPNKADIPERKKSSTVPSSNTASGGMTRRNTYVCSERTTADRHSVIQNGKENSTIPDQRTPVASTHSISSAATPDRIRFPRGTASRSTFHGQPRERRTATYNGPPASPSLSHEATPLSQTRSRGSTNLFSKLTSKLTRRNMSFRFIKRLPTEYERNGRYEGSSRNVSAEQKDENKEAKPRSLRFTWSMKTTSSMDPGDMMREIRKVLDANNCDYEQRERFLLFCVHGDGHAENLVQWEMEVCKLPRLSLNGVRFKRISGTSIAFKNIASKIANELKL
Sequence of Ribosomal protein S6 kinase alpha-1 (Q15418 whole entry, the tested form may be a part): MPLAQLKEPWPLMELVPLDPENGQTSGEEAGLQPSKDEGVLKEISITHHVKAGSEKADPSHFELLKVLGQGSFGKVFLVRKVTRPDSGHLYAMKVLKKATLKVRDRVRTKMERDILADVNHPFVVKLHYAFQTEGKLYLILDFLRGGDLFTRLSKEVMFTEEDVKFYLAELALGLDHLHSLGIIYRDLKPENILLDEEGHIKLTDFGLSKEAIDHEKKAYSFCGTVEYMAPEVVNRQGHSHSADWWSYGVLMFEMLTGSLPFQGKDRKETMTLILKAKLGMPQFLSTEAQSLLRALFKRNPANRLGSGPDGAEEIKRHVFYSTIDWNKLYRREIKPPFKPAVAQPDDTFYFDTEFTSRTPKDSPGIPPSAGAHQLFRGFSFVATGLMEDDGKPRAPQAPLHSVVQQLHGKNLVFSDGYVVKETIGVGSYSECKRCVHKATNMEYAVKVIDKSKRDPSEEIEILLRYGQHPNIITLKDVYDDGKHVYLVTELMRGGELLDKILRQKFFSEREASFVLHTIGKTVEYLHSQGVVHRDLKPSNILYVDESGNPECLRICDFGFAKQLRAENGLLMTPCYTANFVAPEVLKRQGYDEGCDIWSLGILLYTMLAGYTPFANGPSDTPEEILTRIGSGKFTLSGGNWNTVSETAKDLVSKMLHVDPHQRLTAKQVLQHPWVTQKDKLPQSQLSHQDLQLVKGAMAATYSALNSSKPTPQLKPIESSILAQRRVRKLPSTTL
Sequence of Interferon-induced, double-stranded RNA-activated protein kinase (P19525 whole entry, canonical isoform): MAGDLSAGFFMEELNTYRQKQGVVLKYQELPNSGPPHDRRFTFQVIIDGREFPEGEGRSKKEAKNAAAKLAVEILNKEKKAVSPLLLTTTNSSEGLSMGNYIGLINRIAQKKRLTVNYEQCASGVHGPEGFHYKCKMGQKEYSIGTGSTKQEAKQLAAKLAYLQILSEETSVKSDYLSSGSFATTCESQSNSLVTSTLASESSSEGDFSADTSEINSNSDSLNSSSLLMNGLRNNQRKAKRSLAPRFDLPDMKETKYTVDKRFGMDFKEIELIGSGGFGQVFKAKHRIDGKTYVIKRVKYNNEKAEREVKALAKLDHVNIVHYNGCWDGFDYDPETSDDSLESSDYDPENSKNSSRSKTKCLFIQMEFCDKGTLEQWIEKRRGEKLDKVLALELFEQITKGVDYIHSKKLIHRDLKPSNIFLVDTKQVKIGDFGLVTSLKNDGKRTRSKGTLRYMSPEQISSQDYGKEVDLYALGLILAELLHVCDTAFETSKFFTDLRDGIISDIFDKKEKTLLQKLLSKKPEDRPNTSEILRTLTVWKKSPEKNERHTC

`CCOc1cc(N2CCC(O)CC2)ccc1Nc1ncc2c(n1)N(C)c1ccccc1C(=O)N2C`: the IC50 is greater than 50 µM in [1], greater than 50 µM in [3], greater than 50 µM in [8] and 29 µM in series [10]. Also, the inhibition in [2] came to 3.4%; in [5], 3.3%; in series [7], 2.3%; in series [9], 12%; in series [11], 8%. The compound further had a half-life in series [4] of 3.4 h. The Activity in [6] turned out to be 0.9%.
